Assay [1] has as its target T1, Human immunodeficiency virus type 1 integrase (Human immunodeficiency virus 1, UniProt Q7ZJM1). The assay can be described thus: Inhibition of HIV1 integrase 3' processing activity by PAGE.
Assay [2] has as its target T1, Human immunodeficiency virus type 1 integrase. The assay can be described thus: Inhibition of HIV1 integrase strand transfer activity by PAGE.
For assay [3], the system named is HCT-116. The assay can be described thus: Cytotoxicity against human HCT116 cells expressing p53 after 72 hrs by MTT assay. To be noted: HCT-116, 72 h. In kind it is functional. The procedure, abridged: (§1)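 HCT116 p53+/+ or p53−/− cells grown as monolayers in RPMI 1640 with 10% FBS and 2 mmol/L L-glutamine at 37 °C, 5% CO2, and used in exponential growth. Cells were seeded, allowed to attach, then exposed continuously to drug for 72 h. DMSO stocks were diluted in medium. MTT (0.5 mg/mL final) was added for 4 h at 37 °C and read at 570 nm. Triplicates; IC50 from log concentration versus % cells killed.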
For orientation: Formazan colour is commonly taken as a measure of viable cells.

Assay [4] concerns HCT-116. The assay can be described thus: Cytotoxicity against p53 deficient human HCT116 cells after 72 hrs by MTT assay. The format is functional. The conditions noted are these: HCT-116, 72 h. The procedure, abridged:
as §1

T1 sequence (Q7ZJM1 whole entry): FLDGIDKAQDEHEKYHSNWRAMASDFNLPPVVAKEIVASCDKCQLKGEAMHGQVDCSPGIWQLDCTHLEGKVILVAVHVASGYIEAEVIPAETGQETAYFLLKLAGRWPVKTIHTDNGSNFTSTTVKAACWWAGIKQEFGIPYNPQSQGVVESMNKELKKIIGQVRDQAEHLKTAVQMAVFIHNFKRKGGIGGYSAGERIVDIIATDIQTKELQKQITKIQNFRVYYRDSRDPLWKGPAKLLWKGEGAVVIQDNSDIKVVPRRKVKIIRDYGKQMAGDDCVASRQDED

Turning to `CCCCCn1c(=O)c(C(=O)Nc2cc([N+](=O)[O-])ccc2O)c(O)c2ccccc21`, the IC50 in assay [1] and in assay [2] was 9 µM each time. Besides, the CC50 in the assay with HCT-116 [3] and in the assay on HCT-116 [4] was above 10 µM in each case.
In the case of `O=C(O)C(=O)CC(=O)c1cccn1Cc1ccc(F)cc1`, the CC50 in the assay with HCT-116 [3] and in the assay on HCT-116 [4] was above 10 µM each time.
As to `CCCCCn1c(=O)c(C(=O)O)c(O)c2cc(Cc3ccc(F)cc3)ccc21`, the IC50 (usually the concentration that gives 50% inhibition) in assay [1] turned out to be 92 µM; in assay [2], 5 µM. For the same compound, the CC50 in the assay with HCT-116 [3] and with HCT-116 [4] was above 10 µM throughout.
For `CCOC(=O)c1c(O)c2cc(Cc3ccccc3)ccc2n(C)c1=O`, the results for the concentration for half-maximal inhibition (IC50) in assay [1] and in assay [2] were 275 µM and 110 µM, respectively. The CC50 with HCT-116 [3] and with HCT-116 [4] was above 10 µM in each case.
`CCOC(=O)c1c(O)c2cc(Cc3ccc(F)cc3)ccc2n(C)c1=O`: the 50% inhibitory concentration (IC50) in assay [1] came to 800 µM; in assay [2] it was 220 µM. For the same compound, the CC50 in the assay on HCT-116 [3] and with HCT-116 [4] was above 10 µM throughout.
For `Cn1c(=O)c(C(=O)O)c(O)c2cc(Cc3ccccc3)ccc21`, the IC50 in assay [1] came to 45 µM; in assay [2] it was 6 µM. Besides, the CC50 in the assay with HCT-116 [3] and in the assay on HCT-116 [4] was above 10 µM in each case.
Consider `Cn1c(=O)c(C(=O)O)c(O)c2cc(Cc3ccc(F)cc3)ccc21`, for which the values for the IC50 in assay [1] and in assay [2] were 23 µM and 0.9 µM, respectively. Besides, the CC50 with HCT-116 [3] and with HCT-116 [4] was above 10 µM throughout.
Consider `COc1ccc2c(c1)c(O)c(C(=O)O)c(=O)n2C`, for which the IC50 in assay [1] was 580 µM; in assay [2] it was 320 µM. For the same compound, the CC50 in the assay on HCT-116 [3] and in the assay on HCT-116 [4] was above 10 µM throughout.
For `Cn1c(=O)c(C(=O)O)c(O)c2cc(Oc3ccccc3)ccc21`, the IC50 was found to be 34 µM in assay [1] and 14 µM in assay [2]. In addition, the CC50 in the assay on HCT-116 [3] and with HCT-116 [4] was above 10 µM each time.
`CCOC(=O)c1c(O)c2cc(OC)ccc2n(C)c1=O`: the IC50 in assay [1] and in assay [2] was above 1000 µM in each case. Further, the CC50 in the assay with HCT-116 [3] and in the assay on HCT-116 [4] was above 10 µM in each case.

(Values after ChEMBL document CHEMBL1152870, “Design and synthesis of novel dihydroquinoline-3-carboxylic acids as HIV-1 integrase inhibitors” (Bioorg Med Chem, 2009).)
